Activity calls are given as the source filed them. No cut-off for these calls is given here.
Experiments:
[1] = target: T1, 5-hydroxytryptamine receptor 2C (Homo sapiens) (UniProt P28335); assay: Agonist activity at tTA containing TEV cleavage site-fused 5-HT2C-INI receptor isoform (unknown origin) expressed in TEV-fused beta-arrestin2 expressing HEK cells assessed as induction of beta-arrestin2 recruitment up to 10 uM after 20 hrs by Tango assay; type: cell-based
T1 sequence (whole entry): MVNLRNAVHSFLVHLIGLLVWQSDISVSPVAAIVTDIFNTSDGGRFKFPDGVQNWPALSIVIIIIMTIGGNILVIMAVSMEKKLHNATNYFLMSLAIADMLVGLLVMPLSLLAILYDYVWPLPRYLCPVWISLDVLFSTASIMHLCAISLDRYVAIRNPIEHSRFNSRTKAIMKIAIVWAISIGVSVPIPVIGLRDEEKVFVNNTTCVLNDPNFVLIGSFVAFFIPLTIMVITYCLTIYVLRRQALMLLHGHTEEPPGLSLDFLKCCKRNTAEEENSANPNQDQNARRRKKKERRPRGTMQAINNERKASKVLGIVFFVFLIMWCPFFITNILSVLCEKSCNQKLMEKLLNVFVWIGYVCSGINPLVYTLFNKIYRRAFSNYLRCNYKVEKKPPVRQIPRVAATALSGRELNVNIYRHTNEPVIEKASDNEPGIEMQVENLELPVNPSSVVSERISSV
Procedure, shortened: (§1)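 HTLA cells (HEK cells with TEV-fused β-arrestin-2 and tTA-driven luciferase) transfected with tTA-fused 5-HT2C-INI receptor carrying a TEV site. Luminescence read after 20 min lysis at room temperature. Normalized to % 5-HT and fitted sigmoidally. NA means no activity up to 10 μM. Mean of n = 3.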

[2] = target: T2, 5-hydroxytryptamine receptor 2C (Homo sapiens, UniProt P28335); assay: Agonist activity at human 5-HT2C-INI receptor isoform expressed in Flp-IN HEK293 cells assessed as induction of Gq-mediated calcium flux measured every second for 5 mins by Fluo-4 dye based FLIPR assay; type: functional, cell-based
T2 sequence (P28335 whole entry): T1 sequence (whole entry)

[3] = target: 5-HT2A receptor (Homo sapiens, UniProt P28223); assay: Agonist activity at human 5-HT2A receptor expressed in Flp-IN HEK293 cells assessed as induction of calcium flux measured every second for 5 mins by Fluo-4 dye based FLIPR assay relative to serotonin; type: cell-based; settings: Flp-IN HEK293 cells expressing human 5-HT2A receptor
[4] = target: T3, 5-hydroxytryptamine receptor 2B (Homo sapiens, UniProt P41595); assay: Agonist activity at human 5-HT2B receptor expressed in Flp-IN HEK293 cells assessed as induction of calcium flux measured every second for 5 mins by Fluo-4 dye based FLIPR assay; type: cell-based
[5] = target: T1, 5-hydroxytryptamine receptor 2C (Homo sapiens); assay: Ratio of Emax to EC50 for human 5-HT2C-INI receptor isoform expressed in Flp-IN HEK293 cells; type: cell-based
[6] = target: 5-HT2B receptor (Homo sapiens, UniProt P41595); assay: Agonist activity at human 5-HT2B receptor expressed in Flp-IN HEK293 cells assessed as induction of calcium flux measured every second for 5 mins by Fluo-4 dye based FLIPR assay relative to serotonin; type: cell-based; settings: Flp-IN HEK293 cells expressing human 5-HT2B receptor
[7] = target: T4, 5-hydroxytryptamine receptor 2A (Homo sapiens, UniProt P28223); assay: Agonist activity at human 5-HT2A receptor expressed in Flp-IN HEK293 cells assessed as induction of calcium flux measured every second for 5 mins by Fluo-4 dye based FLIPR assay; type: cell-based
[8] = target: T1, 5-hydroxytryptamine receptor 2C (Homo sapiens); assay: Agonist activity at human 5-HT2C-INI receptor isoform expressed in Flp-IN HEK293 cells assessed as induction of Gq-mediated calcium flux measured every second for 5 mins by Fluo-4 dye based FLIPR assay relative to serotonin; type: functional, cell-based
[9] = target: CYP2C9 (Homo sapiens, UniProt P11712); assay: in vitro; settings: liver microsomes, probe tolbutamide
[10] = target: T3, 5-hydroxytryptamine receptor 2B; assay: Agonist activity at human 5-HT2B receptor expressed in Flp-IN HEK293 cells assessed as induction of calcium flux up to 10 uM measured every second for 5 mins by Fluo-4 dye based FLIPR assay; type: cell-based; settings: hek293, 5 min
[11] = target: CYP2D6 (Homo sapiens, UniProt P10635); assay: in vitro; settings: liver microsomes, probe dextromethorphan
[12] = target: T3, 5-hydroxytryptamine receptor 2B; assay: Displacement of [3H]-LSD from human 5-HT2B receptor expressed in HEKT cells after 90 mins by scintillation counting method; type: cell-based
[13] = tested on: Mus musculus; assay: Antipsychotic activity in AMPH-induced hyperactivity C57BL/6J mouse model assessed as reduction in amphetamine-induced hyper-locomotion at 10 mg/kg, ip preincubated for 15 mins followed by AMPH addition measured after 90 mins; type: functional, organism-based
[14] = tested on: Mus musculus; assay: Antipsychotic activity in PCP-induced hyperactivity C57BL/6J mouse model assessed as reduction in PCP-induced hyper-locomotion at 10 to 20 mg/kg, ip preincubated for 15 mins followed by PCP addition measured after 60 mins; type: functional, organism-based
Procedure, shortened: (§2)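 Male C57BL/6J mice, 9–10 weeks old. […] PCP 5 mg/kg followed, with activity recorded a further 60 min. Read-out was total distance from infrared beam breaks, analysed by one-way ANOVA.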

[15] = target: T1, 5-hydroxytryptamine receptor 2C (Homo sapiens); assay: Agonist activity at tTA containing TEV cleavage site-fused 5-HT2C-INI receptor isoform (unknown origin) expressed in TEV-fused beta-arrestin2 expressing HEK cells assessed as induction of beta-arrestin2 recruitment after 20 hrs by Tango assay relative to serotonin; type: cell-based; procedure, shortened: as §1
[16] = target: Voltage-gated inwardly rectifying potassium channel KCNH2 (Homo sapiens, UniProt Q12809); assay: Inhibition of human ERG expressed in CHO cells by automated patch-clamp assay; type: cell-based
Procedure, shortened: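 Read-out is an IC50 in µM for hERG inhibition, measured by automated patch-clamp on CHO cells.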

[17] = tested on: Mus musculus; assay: Antipsychotic activity in AMPH-induced hyperactivity C57BL/6J mouse model assessed as reduction in amphetamine-induced hyper-locomotion at 20 mg/kg, ip preincubated for 15 mins followed by AMPH addition measured after 90 mins; type: functional, organism-based
[18] = target: T5, CYP1A2 (Homo sapiens, UniProt P05177); assay: in vitro; settings: liver microsomes, probe phenacetin
T5 sequence (P05177 whole entry): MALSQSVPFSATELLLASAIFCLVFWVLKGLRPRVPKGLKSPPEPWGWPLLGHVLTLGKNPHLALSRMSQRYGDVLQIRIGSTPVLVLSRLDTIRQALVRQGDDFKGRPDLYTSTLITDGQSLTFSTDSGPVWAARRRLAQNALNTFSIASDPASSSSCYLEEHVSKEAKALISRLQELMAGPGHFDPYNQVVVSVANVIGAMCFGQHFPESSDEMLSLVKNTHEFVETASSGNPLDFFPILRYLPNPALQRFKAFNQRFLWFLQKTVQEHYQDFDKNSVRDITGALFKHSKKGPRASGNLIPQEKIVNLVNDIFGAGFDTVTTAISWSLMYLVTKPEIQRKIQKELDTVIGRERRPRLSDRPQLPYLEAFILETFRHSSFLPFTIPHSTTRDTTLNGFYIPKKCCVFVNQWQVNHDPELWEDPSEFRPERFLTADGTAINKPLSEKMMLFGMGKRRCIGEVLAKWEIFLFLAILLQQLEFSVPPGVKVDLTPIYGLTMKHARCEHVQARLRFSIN

[19] = target: CYP3A4 (Homo sapiens, UniProt P08684); assay: in vitro; settings: liver microsomes, probe midazolam
[20] = tested on: Mus musculus; assay: Toxicity in C57BL/6J mouse assessed as reduction in baseline locomotive activity at 10 to 20 mg/kg, ip after 15 mins; type: organism-based; settings: in vivo
[21] = tested on: Mus musculus; assay: Antipsychotic activity in PCP-induced hyperactivity C57BL/6J mouse model assessed as reduction in PCP-induced hyper-locomotion at 3 mg/kg, ip preincubated for 15 mins followed by PCP addition measured after 60 mins; type: functional, organism-based; procedure, shortened: as §2
[22] = tested on: Mus musculus; assay: Antipsychotic activity in AMPH-induced hyperactivity C57BL/6J mouse model assessed as reduction in amphetamine-induced hyper-locomotion at 3 mg/kg, ip preincubated for 15 mins followed by AMPH addition measured after 90 mins; type: functional, organism-based
[23] = tested on: Mus musculus; assay: Toxicity in C57BL/6J mouse assessed as reduction in baseline locomotive activity at 3 mg/kg, ip after 15 mins; type: organism-based; settings: in vivo
[24] = target: T1, 5-hydroxytryptamine receptor 2C (Homo sapiens); assay: Ratio of Emax to EC50 for tTA containing TEV cleavage site-fused 5-HT2C-INI receptor isoform (unknown origin) expressed in TEV-fused beta-arrestin2 expressing HEK cells assessed as induction of beta-arrestin2 recruitment activity; type: cell-based
[25] = target: T2, 5-hydroxytryptamine receptor 2C; assay: Agonist activity at tTA containing TEV cleavage site-fused 5-HT2C-INI receptor isoform (unknown origin) expressed in TEV-fused beta-arrestin2 expressing HEK cells assessed as induction of beta-arrestin2 recruitment after 20 hrs by Tango assay; type: cell-based
[26] = target: 5-HT2A receptor (Rattus norvegicus, UniProt P14842); assay: Agonist activity at rat 5-HT2A receptor expressed in African clawed frog oocytes assessed as increase in current amplitude relative to 5-HT; type: cell-based; settings: African clawed frog oocytes expressing rat 5-HT2A receptor
[27] = target: T6, 5-hydroxytryptamine receptor 2C (Rattus norvegicus, UniProt P08909); assay: Agonist activity at rat 5-HT2C receptor expressed in African clawed frog oocytes assessed as increase in current amplitude; type: cell-based
T6 sequence (P08909 whole entry): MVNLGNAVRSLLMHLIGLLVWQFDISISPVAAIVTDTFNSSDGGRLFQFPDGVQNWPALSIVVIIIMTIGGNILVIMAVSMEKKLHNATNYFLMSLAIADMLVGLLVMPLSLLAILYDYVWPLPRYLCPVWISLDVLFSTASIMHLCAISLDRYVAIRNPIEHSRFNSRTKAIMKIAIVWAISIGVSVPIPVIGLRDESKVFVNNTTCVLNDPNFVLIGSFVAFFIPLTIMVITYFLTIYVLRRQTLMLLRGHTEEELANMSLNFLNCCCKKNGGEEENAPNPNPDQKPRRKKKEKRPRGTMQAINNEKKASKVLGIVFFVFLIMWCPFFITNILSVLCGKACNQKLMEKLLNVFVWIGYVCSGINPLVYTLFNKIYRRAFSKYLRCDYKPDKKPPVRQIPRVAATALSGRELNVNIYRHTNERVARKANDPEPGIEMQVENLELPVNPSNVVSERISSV

[28] = target: T4, 5-hydroxytryptamine receptor 2A; assay: Agonist activity at human 5-HT2A receptor expressed in Flp-IN HEK293 cells assessed as induction of calcium flux up to 10 uM measured every second for 5 mins by Fluo-4 dye based FLIPR assay; type: cell-based; settings: hek293, 5 min
[29] = target: T1, 5-hydroxytryptamine receptor 2C (Homo sapiens); assay: Agonist activity at human 5-HT2C-INI receptor isoform expressed in Flp-IN HEK293 cells assessed as induction of Gq-mediated calcium flux up to 10 uM measured every second for 5 mins by Fluo-4 dye based FLIPR assay; type: functional, cell-based
[30] = organism: Homo sapiens; assay: Selectivity ratio of EC50 for human 5HT2B receptor to EC50 for human 5HT2C-INI receptor

T4 sequence (P28223 whole entry, canonical isoform): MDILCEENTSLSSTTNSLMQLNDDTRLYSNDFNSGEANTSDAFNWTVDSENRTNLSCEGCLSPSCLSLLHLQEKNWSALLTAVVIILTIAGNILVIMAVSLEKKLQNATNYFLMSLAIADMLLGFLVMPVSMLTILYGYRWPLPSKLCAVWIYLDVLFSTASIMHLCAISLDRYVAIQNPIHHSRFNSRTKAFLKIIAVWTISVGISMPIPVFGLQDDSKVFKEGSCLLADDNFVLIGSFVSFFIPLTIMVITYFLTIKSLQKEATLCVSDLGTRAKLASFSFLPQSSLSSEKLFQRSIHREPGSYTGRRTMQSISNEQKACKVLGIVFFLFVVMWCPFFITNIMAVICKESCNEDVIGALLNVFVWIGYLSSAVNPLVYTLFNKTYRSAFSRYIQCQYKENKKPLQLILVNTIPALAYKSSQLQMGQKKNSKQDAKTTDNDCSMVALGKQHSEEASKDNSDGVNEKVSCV
5-HT2A receptor (Homo sapiens, UniProt P28223), sequence (P28223 whole entry): as the sequence (P28223 whole entry, canonical isoform) above
T3 sequence (P41595 whole entry, canonical isoform): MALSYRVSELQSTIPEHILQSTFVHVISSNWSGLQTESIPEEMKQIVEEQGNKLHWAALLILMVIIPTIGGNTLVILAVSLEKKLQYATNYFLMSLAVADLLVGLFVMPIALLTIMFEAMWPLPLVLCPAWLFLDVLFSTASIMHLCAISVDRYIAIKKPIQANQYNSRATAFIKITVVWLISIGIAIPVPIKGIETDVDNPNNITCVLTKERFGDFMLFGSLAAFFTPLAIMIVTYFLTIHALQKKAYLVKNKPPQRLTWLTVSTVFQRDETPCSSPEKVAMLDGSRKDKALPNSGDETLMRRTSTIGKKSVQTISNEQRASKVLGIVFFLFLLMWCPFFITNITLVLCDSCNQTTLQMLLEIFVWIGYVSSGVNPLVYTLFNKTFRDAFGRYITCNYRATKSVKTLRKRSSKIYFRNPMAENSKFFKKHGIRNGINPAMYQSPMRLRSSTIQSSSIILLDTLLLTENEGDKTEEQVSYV
5-HT2B receptor, sequence (P41595 whole entry): as the sequence (P41595 whole entry, canonical isoform) above
5-HT2A receptor (Rattus norvegicus, UniProt P14842), sequence (P14842 whole entry): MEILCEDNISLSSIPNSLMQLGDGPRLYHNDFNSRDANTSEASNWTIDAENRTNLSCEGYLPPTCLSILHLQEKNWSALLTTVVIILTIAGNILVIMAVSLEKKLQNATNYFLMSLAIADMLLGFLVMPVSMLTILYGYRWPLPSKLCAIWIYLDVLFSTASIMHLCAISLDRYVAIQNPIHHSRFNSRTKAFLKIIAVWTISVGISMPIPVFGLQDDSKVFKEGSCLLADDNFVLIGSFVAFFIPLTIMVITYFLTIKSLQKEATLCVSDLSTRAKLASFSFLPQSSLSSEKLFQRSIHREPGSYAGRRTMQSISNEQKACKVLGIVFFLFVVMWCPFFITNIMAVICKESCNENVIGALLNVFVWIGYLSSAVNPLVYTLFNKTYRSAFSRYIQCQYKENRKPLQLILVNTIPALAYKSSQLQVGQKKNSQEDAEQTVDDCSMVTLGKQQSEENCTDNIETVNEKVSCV
CYP2C9, sequence (P11712 whole entry): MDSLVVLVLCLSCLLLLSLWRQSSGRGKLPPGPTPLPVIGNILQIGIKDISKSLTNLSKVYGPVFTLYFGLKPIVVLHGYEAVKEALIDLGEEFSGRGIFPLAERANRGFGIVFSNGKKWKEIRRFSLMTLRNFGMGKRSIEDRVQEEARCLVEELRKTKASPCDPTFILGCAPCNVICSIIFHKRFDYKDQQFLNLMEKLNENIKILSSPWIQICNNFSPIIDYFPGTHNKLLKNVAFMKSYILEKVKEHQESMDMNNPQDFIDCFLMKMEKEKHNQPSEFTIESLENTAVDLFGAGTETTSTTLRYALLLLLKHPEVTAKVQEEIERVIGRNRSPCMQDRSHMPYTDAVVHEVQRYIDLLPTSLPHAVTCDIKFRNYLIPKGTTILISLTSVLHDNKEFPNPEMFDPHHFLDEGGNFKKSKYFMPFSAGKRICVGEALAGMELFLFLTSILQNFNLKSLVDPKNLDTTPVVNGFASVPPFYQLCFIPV
CYP3A4, sequence (P08684 whole entry): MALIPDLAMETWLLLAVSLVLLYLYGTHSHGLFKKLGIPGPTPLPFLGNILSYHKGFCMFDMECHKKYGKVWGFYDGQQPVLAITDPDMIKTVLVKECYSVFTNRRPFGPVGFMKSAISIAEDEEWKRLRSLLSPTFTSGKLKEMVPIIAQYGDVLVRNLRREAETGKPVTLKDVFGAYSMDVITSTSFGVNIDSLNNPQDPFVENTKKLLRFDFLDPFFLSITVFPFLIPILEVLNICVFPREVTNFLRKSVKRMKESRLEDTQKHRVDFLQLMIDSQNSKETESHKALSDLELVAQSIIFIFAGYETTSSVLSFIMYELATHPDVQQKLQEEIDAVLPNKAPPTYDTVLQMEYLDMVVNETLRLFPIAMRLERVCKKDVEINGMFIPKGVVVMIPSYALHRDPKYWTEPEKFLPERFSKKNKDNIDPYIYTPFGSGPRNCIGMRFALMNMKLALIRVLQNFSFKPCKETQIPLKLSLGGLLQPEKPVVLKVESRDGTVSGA
Voltage-gated inwardly rectifying potassium channel KCNH2, sequence (Q12809 whole entry): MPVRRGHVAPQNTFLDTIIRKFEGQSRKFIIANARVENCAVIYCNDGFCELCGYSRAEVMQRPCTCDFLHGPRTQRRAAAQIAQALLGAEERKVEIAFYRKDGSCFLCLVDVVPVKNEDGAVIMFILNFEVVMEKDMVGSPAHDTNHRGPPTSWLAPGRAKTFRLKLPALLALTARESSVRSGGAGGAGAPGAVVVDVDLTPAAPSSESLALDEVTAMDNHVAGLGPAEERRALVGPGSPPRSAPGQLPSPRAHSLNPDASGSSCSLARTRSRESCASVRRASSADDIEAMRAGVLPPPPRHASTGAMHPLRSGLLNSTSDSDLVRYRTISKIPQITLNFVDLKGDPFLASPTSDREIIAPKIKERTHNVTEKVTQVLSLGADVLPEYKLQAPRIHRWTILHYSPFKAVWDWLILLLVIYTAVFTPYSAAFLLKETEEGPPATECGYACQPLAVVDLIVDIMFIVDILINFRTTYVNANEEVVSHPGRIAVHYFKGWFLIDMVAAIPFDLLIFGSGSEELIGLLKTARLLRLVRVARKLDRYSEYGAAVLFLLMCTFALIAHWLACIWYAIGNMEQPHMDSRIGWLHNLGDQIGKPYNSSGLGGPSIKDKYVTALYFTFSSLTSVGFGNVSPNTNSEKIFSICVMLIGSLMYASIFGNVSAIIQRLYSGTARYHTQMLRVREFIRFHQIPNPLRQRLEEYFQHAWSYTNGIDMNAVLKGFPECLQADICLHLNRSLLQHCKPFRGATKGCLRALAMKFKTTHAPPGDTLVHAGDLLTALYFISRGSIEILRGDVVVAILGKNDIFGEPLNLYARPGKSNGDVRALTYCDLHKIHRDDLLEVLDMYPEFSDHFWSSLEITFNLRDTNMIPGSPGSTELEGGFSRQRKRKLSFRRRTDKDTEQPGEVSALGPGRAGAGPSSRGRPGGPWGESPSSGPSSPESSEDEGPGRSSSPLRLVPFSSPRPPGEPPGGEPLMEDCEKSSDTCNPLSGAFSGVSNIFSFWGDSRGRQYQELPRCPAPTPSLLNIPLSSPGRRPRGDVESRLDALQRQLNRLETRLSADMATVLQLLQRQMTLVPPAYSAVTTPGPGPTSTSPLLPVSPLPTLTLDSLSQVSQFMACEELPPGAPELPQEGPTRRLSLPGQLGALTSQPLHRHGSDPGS
CYP2D6, sequence (P10635 whole entry): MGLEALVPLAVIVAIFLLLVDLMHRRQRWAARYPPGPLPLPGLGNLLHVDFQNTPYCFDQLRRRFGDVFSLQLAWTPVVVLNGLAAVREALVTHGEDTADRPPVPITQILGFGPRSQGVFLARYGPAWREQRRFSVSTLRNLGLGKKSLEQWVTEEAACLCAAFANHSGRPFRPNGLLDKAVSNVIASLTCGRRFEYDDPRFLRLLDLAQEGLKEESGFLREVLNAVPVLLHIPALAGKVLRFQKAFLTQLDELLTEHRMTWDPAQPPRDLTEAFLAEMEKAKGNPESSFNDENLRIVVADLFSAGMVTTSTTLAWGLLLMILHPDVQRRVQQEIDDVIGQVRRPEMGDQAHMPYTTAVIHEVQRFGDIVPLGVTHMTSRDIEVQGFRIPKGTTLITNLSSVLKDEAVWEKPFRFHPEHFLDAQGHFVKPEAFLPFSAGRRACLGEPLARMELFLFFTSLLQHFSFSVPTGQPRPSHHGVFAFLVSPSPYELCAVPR

Row | Structure (SMILES) | EC50 ([2]; read-out: EC50) | Emax at 5 min [3] | EC50 [4] | log(ratio) [5] | Emax at 5 min [6] | EC50 [7] | Emax [8] | Activity [10] | Emax [15] | further results
1 | CNC[C@H]1C[C@@H]1c1cc(F)ccc1OC | 23 nM | 79% | 89 nM | 7.49 | 54% | 271 nM | 71% | – | – | Activity [1]: inactive
2 | COc1ccccc1CNC[C@H]1C[C@@H]1c1cc(F)ccc1OC.Cl | – | 63% | – | – | – | – | 92% | Not Active | 43% | inhibition at 10 µM [9]: 9.3%; inhibition at 10 µM [11]: 68.9%; Ki [12]: 411 nM; Activity [13]: inactive; Activity [14]: inactive; IC50 [16]: 1400 nM; Activity [17]: Active; inhibition at 10 µM [18]: 20.5%; inhibition at 10 µM [19]: 85.6%; Activity [20]: Non-Toxic
3 | COc1ccccc1CNC[C@H]1C[C@@H]1c1cc(F)ccc1OCCF | – | 78% | – | – | 22% | – | 93% | – | 54% | –
4 | C[C@H]1CNCCc2ccc(Cl)cc21 [LORCASERIN] | – | – | – | – | – | – | – | – | – | Activity [21]: inactive; Activity [22]: Active; Activity [23]: Toxic
5 | COc1ccc(F)cc1[C@H]1C[C@@H]1CNCc1cccs1.Cl | 120 nM | 34% | – | 6.7 | – | 438 nM | 60% | Not Active | – | Activity [1]: inactive
6 | C=CCOc1ccc(F)cc1[C@H]1C[C@@H]1CNCc1ccccc1OC | 9.2 nM | 80% | 113 nM | 8.02 | 28% | 28 nM | 97% | – | 56% | log(ratio) [24]: 7.39; EC50 ([2]; read-out: pEC50 (converted)): 8.91 nM; EC50 [25]: 22.7 nM
7 | COc1cc(CC(C)N)c(OC)cc1I (centres undefined) | – | – | – | – | – | – | – | – | – | Emax [26]: 46%; EC50 [27]: 178 nM
8 | COc1ccc(CNC[C@@H]2C[C@H]2c2cc(F)ccc2OC)cc1.Cl | – | – | – | – | – | – | – | Not Active | – | Activity [28]: Not Active; Activity [29]: inactive
9 | COc1ccc(F)cc1C1CC1CNCc1ccccc1OCCF (racemic) | 28 nM | 80% | 56 nM | – | 11% | 398 nM | 16% | – | – | Ratio EC50 [30]: 2

— ChEMBL document CHEMBL4011649 (J Med Chem, 2017)
